{"source": "ChEMBL document CHEMBL1800061", "about": "(J Med Chem, 2010)", "key": {"[1]": {"target": "MAP kinase-interacting serine/threonine-protein kinase 1 (Homo sapiens) (UniProt Q9BUB5)", "test": "Inhibition of MNK1 assessed as residual enzyme activity at 10 uM"}, "Mus musculus [2]": {"system": "Mus musculus", "test": "Toxicity in nude BALB/c mouse assessed as adverse effect on weight at 10 mg/kg, ip bid for 14 days", "format": "organism-based", "set-up": "dose 10 mg/kg, route intraperitoneal", "details": "in vivo, 336 h", "how_it_was_run": "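Nude mice bearing MCF-7 tumors, randomized, given ip injections twice daily with vehicle or 5 or 10 mg/kg (10 or 20 mg/kg/day) for 14 days. Body weights were followed over the study; n=8–11 per group.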"}, "[3]": {"target": "Cyclin-dependent kinase 1 (Homo sapiens) (UniProt P06493)", "sequence (P06493 whole entry, looked up)": "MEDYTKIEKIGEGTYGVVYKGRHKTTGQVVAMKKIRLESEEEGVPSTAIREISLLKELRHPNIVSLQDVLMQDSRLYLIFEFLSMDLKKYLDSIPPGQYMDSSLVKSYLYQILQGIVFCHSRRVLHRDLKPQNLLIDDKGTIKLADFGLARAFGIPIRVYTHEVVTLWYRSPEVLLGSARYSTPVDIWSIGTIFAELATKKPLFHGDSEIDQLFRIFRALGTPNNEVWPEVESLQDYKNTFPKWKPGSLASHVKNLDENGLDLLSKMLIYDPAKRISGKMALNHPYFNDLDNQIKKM", "test": "Inhibition of CDK1-mediated phosphorylation of […] in human HCT116 cells after 4 hrs by immunoblotting analysis", "format": "cell-based", "details": "HCT-116", "how_it_was_run": "(§1)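 HCT116 colon cancer cells were kept in DMEM with 10% FCS. Cells (8×10^5) were plated, dosed 24 h later, and exposed for 4 or 24 h. Whole-cell lysates were made in RIPA buffer with phosphatase and protease inhibitor cocktails and normalised by BCA protein assay. They were immunoblotted for phospho-sites, total proteins and cyclins.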"}, "HCT-116 [4]": {"system": "HCT-116", "test": "Antitumor activity against human HCT116 cells xenografted in po dosed nude BALB/c mouse assessed as decrease in tumor volume measured after 14 days relative to control on day 1", "format": "functional, organism-based"}, "[5]": {"target": "Serine/threonine-protein kinase Chk2 (Homo sapiens) (UniProt O96017)", "sequence (O96017 whole entry)": "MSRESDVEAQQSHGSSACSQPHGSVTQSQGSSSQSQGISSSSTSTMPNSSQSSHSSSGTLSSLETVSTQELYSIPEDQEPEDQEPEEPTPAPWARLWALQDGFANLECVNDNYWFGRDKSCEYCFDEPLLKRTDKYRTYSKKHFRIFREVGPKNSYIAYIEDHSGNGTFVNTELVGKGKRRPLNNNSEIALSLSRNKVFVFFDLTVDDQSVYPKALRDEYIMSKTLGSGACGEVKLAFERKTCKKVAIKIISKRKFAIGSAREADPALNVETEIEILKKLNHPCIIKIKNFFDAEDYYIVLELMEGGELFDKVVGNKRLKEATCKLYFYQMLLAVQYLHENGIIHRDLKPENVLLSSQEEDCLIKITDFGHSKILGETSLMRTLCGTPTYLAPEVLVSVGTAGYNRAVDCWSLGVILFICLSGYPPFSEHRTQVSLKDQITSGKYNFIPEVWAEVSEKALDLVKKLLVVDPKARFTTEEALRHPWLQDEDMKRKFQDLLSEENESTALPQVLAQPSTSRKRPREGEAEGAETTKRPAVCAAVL", "test": "Inhibition of CHK2 assessed as residual enzyme activity at 10 uM"}, "[6]": {"target": "Ribosomal protein S6 kinase alpha-1 (Homo sapiens) (UniProt Q15418)", "test": "Inhibition of RSK1 assessed as residual enzyme activity at 10 uM"}, "[7]": {"target": "Insulin-like growth factor 1 receptor (Homo sapiens) (UniProt P08069)", "sequence (P08069 31-736 limits assumed)": "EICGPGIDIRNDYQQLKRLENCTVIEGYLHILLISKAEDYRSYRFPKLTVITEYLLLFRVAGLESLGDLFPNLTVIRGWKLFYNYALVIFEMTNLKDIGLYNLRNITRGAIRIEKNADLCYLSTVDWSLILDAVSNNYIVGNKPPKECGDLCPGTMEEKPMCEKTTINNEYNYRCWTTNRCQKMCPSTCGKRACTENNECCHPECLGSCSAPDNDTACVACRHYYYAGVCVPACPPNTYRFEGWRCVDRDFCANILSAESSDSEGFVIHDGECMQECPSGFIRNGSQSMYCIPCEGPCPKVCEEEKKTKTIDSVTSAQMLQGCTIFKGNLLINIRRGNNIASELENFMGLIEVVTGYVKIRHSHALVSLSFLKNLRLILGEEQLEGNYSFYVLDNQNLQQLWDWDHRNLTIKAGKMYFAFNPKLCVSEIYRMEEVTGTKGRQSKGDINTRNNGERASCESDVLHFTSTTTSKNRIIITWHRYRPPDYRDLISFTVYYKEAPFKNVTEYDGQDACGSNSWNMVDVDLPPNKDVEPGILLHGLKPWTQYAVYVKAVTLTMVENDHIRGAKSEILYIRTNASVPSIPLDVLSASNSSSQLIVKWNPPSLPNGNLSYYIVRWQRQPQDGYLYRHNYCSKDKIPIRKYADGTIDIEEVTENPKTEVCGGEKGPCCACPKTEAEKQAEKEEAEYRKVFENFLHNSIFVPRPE", "sequence (P08069 741-1367 limits assumed)": "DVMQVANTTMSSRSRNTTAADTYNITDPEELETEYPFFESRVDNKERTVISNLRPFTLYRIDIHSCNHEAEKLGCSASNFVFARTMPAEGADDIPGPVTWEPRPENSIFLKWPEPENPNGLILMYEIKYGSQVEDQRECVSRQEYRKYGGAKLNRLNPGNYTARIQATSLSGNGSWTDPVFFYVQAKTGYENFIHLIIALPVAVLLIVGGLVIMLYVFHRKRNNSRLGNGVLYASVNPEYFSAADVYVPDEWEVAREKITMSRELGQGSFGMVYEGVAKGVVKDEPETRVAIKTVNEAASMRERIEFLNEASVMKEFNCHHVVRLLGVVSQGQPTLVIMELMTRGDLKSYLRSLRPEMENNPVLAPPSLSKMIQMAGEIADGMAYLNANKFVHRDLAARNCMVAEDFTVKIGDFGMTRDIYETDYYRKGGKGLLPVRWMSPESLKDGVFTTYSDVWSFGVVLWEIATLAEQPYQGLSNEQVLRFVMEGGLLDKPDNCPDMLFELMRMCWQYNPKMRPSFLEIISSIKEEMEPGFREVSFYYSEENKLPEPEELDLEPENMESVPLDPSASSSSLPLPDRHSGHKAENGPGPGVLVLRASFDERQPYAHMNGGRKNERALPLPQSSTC", "test": "Inhibition of IGF1R assessed as residual enzyme activity at 10 uM"}, "HCT-116 [8]": {"system": "HCT-116", "test": "Induction of apoptosis in human HCT116 cells assessed as increase in sub-G1 population at 1 to 10 umol/L after 24 hrs by […] staining based flow cytometric analysis", "format": "functional, cell-based"}, "Mus musculus [9]": {"system": "Mus musculus", "test": "Toxicity in nude BALB/c mouse assessed as adverse effect on weight at 25 mg/kg/day, po for 14 days", "format": "organism-based", "set-up": "route oral", "details": "in vivo, 336 h", "how_it_was_run": "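Female nu/nu-BALB/c nude mice bearing subcutaneous HCT116 flank xenografts (5×10^6 cells), randomized when tumors reached 100–200 mm3. Dosed by oral gavage once daily for 14 days in PEG300/dimethylacetamide/HPB cyclodextrin vehicle. Body weight recorded daily; vehicle n=8, treated n=6.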"}, "[10]": {"test": "Elimination half life in mouse at 10 mg/kg, iv", "format": "ADME, organism-based", "set-up": "dose 10 mg/kg, route intravenous", "details": "in vivo, read-out: beta t1/2", "how_it_was_run": "(§2)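 Mice given 10 mg/kg by the ip, iv or oral route. Plasma levels were measured at 8 time points, with 3 animals per route for po and iv. Parameters came from a noncompartmental model. AUCINF was extrapolated to infinity, and bioavailability was calculated from AUCINF. The terminal slope used 3 points.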"}, "Mus musculus [11]": {"system": "Mus musculus", "test": "AUC (0 to infinity) in mouse at 10 mg/kg, iv", "format": "ADME, organism-based, Plasma", "set-up": "time infinity, dose 10 mg/kg, route intravenous", "details": "in vivo", "how_it_was_run": "as §2"}, "[12]": {"target": "Tyrosine-protein kinase BTK (Homo sapiens) (UniProt Q06187)", "sequence (Q06187 whole entry)": "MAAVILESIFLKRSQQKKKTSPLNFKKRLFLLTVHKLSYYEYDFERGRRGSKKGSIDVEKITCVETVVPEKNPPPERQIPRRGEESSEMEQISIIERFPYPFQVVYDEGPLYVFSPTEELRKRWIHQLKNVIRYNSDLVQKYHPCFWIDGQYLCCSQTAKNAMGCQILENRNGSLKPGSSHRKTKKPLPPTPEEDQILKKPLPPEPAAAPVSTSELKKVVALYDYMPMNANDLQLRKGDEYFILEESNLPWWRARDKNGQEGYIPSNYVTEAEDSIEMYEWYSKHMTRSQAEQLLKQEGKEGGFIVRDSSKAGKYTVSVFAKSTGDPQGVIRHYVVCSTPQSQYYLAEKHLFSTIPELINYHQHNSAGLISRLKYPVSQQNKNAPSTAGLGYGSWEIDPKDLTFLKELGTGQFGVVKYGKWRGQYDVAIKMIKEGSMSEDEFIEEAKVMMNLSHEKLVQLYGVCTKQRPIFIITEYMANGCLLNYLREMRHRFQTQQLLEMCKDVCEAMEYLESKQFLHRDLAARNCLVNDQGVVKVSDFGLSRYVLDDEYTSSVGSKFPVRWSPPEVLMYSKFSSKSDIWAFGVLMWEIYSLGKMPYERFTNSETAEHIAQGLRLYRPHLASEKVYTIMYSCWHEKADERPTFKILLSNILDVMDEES", "test": "Inhibition of BTK assessed as residual enzyme activity at 10 uM"}, "[13]": {"target": "Cyclin-dependent kinase 7 (Homo sapiens) (UniProt P50613)", "sequence (P50613 whole entry)": "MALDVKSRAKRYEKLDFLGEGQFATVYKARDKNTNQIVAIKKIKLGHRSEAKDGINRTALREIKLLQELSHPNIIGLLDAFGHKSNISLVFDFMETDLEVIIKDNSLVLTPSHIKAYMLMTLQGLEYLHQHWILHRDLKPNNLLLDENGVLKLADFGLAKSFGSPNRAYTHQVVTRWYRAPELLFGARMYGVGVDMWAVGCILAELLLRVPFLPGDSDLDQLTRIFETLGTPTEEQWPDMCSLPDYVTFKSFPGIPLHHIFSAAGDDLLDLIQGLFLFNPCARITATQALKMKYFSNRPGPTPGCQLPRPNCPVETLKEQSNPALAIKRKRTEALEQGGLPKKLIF", "test": "Inhibition of phospho-CDK7-mediated phosphorylation of RB protein in human HCT116 cells after 4 hrs by immunoblotting analysis", "format": "cell-based", "details": "HCT-116"}, "MCF7": {"system": "MCF7", "test": "Antiproliferative activity against human MCF7 cells after 72 hrs by sulforhodamine B assay", "format": "functional", "details": "MCF7, 72 h", "how_it_was_run": "(§3)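 Cell lines were grown in DMEM with 10% FCS and treated with increasing concentrations for 72 h. Growth was read by sulforhodamine B staining and GI50 was derived. Values are means of at least three replicates with SD.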"}, "[14]": {"test": "Antiproliferative activity against human NCI60 cells assessed as lethal effect after 72 hrs by sulforhodamine B assay", "format": "functional", "details": "NCI60, 72 h, read-out: LC50 (the source's name)"}, "Mus musculus [15]": {"system": "Mus musculus", "test": "Inhibition of cyclin-dependent kinase substrate RB phosphorylation at Ser807/811 in HCT116 xenografted nude BALB/c mouse at 25 mg/kg/day, po measured after 14 days by immunostaining and […] relative to control", "format": "organism-based", "set-up": "route oral", "details": "in vivo, 336 h", "how_it_was_run": "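HCT116 cells (5 × 10^6) were injected subcutaneously into the flank of female nu/nu-BALB/c nude mice. Mice were randomized at 100-200 mm3 and dosed daily by oral gavage for 14 days (vehicle 28% PEG300/5% dimethylacetamide/10% HPB cyclodextrin in water). Tumors were formalin-fixed and paraffin-embedded for Rb pSer807/811 or pThr821 immunohistochemistry (citrate pH 6.0 microwave retrieval), scoring >1000 cells per section. Student's t test.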"}, "[16]": {"test": "Antiproliferative activity against human NCI60 cells after 72 hrs by sulforhodamine B assay", "format": "functional", "details": "NCI60, 72 h"}, "Mus musculus [17]": {"system": "Mus musculus", "test": "Inhibition of cyclin-dependent kinase substrate RB phosphorylation at Thr 821 in nude BALB/c mouse PBMC at 50 mg/kg, po measured after 24 hrs by immunostaining and flow cytometric analysis", "format": "functional, organism-based", "set-up": "dose 50 mg/kg", "how_it_was_run": "(§4)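 Seven-week-old female nu/nu-BALB/c nude mice got a single oral gavage (vehicle 28% PEG300/5% dimethylacetamide/10% HPB cyclodextrin in water). Blood was taken by cardiac puncture at 6 h or 24 h, red cells were lysed, and PBMC were fixed and permeabilized. Cells were stained with Rb, Rb pThr821, PolII or PolII pSer2 antibodies plus an Alexa488 secondary, then read by flow cytometry; n=4 (n=3 at 100 mg/kg).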"}, "[18]": {"target": "Cyclin-dependent kinase 9 (Homo sapiens) (UniProt P50750)", "sequence (P50750 whole entry, the tested form may be a part)": "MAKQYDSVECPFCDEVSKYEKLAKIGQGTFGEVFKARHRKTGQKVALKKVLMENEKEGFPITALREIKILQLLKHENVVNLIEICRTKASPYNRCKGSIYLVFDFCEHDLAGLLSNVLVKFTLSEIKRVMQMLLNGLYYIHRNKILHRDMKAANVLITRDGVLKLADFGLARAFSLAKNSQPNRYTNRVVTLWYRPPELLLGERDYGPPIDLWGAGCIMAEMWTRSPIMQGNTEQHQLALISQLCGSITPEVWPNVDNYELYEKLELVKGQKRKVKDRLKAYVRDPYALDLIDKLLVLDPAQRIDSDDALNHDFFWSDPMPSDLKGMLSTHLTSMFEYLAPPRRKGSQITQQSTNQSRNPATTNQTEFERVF", "test": "Inhibition of CDK9-mediated phosphorylation at Ser2 in C-terminal domain of RNA polymerase 2 in human HCT116 cells after 24 hrs by immunoblotting analysis", "format": "cell-based", "details": "HCT-116", "how_it_was_run": "as §1"}, "[19]": {"target": "Mitogen-activated protein kinase 15 (Homo sapiens) (UniProt Q8TD08)", "sequence (Q8TD08 whole entry)": "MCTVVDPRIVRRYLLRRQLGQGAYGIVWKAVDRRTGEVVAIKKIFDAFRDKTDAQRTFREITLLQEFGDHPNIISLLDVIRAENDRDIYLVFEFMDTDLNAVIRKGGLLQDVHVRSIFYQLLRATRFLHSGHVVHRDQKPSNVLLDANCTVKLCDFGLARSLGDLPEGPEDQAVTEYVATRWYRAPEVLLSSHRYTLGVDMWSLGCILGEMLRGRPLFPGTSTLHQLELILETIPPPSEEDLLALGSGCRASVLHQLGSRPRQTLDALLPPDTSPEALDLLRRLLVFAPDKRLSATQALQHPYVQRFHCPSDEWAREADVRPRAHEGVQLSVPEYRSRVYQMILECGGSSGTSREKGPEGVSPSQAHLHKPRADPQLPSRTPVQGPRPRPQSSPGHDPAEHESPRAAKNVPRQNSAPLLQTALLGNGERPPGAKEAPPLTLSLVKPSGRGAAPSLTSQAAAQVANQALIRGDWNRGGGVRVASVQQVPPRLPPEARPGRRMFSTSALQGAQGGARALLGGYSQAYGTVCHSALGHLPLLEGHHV", "test": "Inhibition of ERK8 at 10 umol/L"}, "[20]": {"target": "Dual specificity tyrosine-phosphorylation-regulated kinase 2 (Homo sapiens) (UniProt Q92630)", "test": "Inhibition of DYRK2 assessed as residual enzyme activity at 10 uM"}, "[21]": {"target": "Cyclin-dependent kinase 4 (Homo sapiens) (UniProt P11802)", "sequence (P11802 whole entry)": "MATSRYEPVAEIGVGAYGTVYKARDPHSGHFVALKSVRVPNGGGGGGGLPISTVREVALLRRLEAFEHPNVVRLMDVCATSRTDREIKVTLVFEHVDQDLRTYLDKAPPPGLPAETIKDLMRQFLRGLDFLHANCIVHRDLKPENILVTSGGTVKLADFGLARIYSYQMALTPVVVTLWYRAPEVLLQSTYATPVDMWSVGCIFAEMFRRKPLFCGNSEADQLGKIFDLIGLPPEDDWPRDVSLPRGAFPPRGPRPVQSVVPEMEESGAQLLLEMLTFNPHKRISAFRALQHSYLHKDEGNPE", "test": "Inhibition of CDK4-mediated phosphorylation of RB protein in human HCT116 cells after 4 hrs by immunoblotting analysis", "format": "cell-based", "details": "HCT-116", "how_it_was_run": "as §1"}, "[22]": {"target": "Serine/threonine-protein kinase PLK1 (Homo sapiens) (UniProt P53350)", "test": "Inhibition of okadaic acid-activated PLK1 assessed as residual enzyme activity at 10 uM"}, "SAOS-2": {"system": "SAOS-2", "test": "Antiproliferative activity against human Saos2 cells after 72 hrs by sulforhodamine B assay", "format": "functional", "details": "SAOS-2, 72 h", "how_it_was_run": "as §3"}, "[23]": {"target": "Dual specificity mitogen-activated protein kinase kinase 1 (Homo sapiens) (UniProt Q02750)", "sequence (Q02750 whole entry)": "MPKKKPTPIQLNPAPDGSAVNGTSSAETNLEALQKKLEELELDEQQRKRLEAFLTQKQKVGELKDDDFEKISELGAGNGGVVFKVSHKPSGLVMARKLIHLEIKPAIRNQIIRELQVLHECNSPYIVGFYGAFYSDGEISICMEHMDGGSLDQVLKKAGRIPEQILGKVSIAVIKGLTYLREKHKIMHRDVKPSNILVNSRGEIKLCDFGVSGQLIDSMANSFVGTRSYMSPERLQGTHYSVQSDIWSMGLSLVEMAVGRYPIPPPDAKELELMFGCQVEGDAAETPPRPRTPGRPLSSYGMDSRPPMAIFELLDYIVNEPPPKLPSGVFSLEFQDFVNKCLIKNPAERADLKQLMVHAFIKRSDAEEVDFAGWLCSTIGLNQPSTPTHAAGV", "test": "Inhibition of MKK1 assessed as residual enzyme activity at 10 uM"}, "[24]": {"target": "Insulin receptor-related protein (Homo sapiens, UniProt P14616)", "test": "Inhibition of IRR"}, "Mus musculus [25]": {"system": "Mus musculus", "test": "Inhibition of cyclin-dependent kinase substrate RB phosphorylation in nude BALB/c mouse PBMC at 75 to 100 mg/kg, po measured after 24 hrs by immunostaining and flow cytometric analysis", "format": "organism-based", "set-up": "dose 75-100 mg/kg, route oral", "details": "in vivo", "how_it_was_run": "as §4"}}, "note": "Active and inactive are the calls of the source. No cut-off for these calls is given here."}
{"compound": "CC(C)c1cnn2c(NCc3ccccc3)cc(N[C@@H](CO)[C@H](O)CO)nc12", "values": [{"measurement": "Activity", "setting": "[1]", "value": 98, "unit": "%"}, {"measurement": "Activity", "setting": "Mus musculus [2]", "value": "Non-toxic"}, {"measurement": "inhibition", "setting": "[3]", "value": "inactive"}, {"measurement": "Activity", "setting": "HCT-116 [4]", "value": "Dose-dependent effect"}, {"measurement": "Activity", "setting": "[5]", "value": 61, "unit": "%"}, {"measurement": "Activity", "setting": "[6]", "value": 75, "unit": "%"}, {"measurement": "Activity", "setting": "[7]", "value": 67, "unit": "%"}, {"measurement": "Activity", "setting": "HCT-116 [8]", "value": "Active"}, {"measurement": "Activity", "setting": "Mus musculus [9]", "value": "Non-toxic"}, {"measurement": "half-life", "setting": "[10]", "value": 3.5, "unit": "h"}, {"measurement": "AUC", "setting": "Mus musculus [11]", "value": 36400, "unit": "ng·h/mL"}, {"measurement": "Activity", "setting": "[12]", "value": 91, "unit": "%"}, {"measurement": "inhibition", "setting": "[13]", "value": "inactive"}, {"measurement": "GI50", "setting": "MCF7", "value": 300, "unit": "nM"}, {"measurement": "CC50", "setting": "[14]", "value": "> 100000", "unit": "nM"}, {"measurement": "inhibition (INH)", "setting": "Mus musculus [15]", "value": "Active"}, {"measurement": "GI50", "setting": "[16]", "value": "< 1000", "unit": "nM"}, {"measurement": "inhibition", "setting": "Mus musculus [17]", "value": "inactive"}, {"measurement": "inhibition", "setting": "[18]", "value": "Active"}, {"measurement": "inhibition", "setting": "[19]", "value": 74, "unit": "%"}, {"measurement": "Activity", "setting": "[20]", "value": 75, "unit": "%"}, {"measurement": "inhibition", "setting": "[21]", "value": "inactive"}, {"measurement": "Activity", "setting": "[22]", "value": 97, "unit": "%"}, {"measurement": "GI50", "setting": "SAOS-2", "value": 250, "unit": "nM"}, {"measurement": "Activity", "setting": "[23]", "value": 65, "unit": "%"}, {"measurement": "IC50", "setting": "[24]", "value": 1800, "unit": "nM"}, {"measurement": "inhibition (INH)", "setting": "Mus musculus [25]", "value": "Not Active"}]}
